The target of data set [1] is D(2) dopamine receptor (Rattus norvegicus, UniProt P61169). The data set is described as follows: In vitro affinity for rat striatal Dopamine receptor D2 labeled with [3H]spiperone.
Data set [2] addresses T1, Adrenergic receptor alpha-1 (Rattus norvegicus, UniProt P15823+P23944+P43140).
T1 sequence (P15823 whole entry): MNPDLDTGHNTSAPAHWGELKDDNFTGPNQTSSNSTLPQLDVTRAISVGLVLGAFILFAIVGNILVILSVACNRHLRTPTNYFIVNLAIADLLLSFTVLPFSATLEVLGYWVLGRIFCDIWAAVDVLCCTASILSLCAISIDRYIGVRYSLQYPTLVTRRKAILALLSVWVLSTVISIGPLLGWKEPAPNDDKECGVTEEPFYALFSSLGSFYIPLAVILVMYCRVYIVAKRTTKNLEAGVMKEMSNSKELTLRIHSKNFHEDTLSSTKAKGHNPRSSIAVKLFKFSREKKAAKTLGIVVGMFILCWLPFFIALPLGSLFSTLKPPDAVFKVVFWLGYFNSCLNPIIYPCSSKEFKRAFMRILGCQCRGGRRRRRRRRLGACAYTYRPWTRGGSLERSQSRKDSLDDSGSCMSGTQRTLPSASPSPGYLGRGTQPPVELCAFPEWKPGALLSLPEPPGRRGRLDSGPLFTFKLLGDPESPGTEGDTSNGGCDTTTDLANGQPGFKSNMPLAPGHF
T1 sequence (P23944 whole entry): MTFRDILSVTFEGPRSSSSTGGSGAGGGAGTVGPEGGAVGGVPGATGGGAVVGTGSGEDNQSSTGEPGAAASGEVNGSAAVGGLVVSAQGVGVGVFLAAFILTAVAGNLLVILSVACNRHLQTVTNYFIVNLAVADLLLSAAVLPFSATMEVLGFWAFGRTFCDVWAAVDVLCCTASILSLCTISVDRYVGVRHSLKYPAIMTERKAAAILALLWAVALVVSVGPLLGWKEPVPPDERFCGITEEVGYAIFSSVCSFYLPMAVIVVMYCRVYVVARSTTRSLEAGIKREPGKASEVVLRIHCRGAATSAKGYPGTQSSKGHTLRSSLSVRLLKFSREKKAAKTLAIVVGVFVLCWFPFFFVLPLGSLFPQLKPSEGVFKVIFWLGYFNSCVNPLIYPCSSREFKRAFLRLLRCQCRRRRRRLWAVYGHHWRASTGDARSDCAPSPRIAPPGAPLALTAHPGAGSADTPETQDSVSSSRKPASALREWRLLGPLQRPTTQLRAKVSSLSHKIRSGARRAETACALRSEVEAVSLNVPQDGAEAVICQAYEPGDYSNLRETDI
T1 sequence (P43140 whole entry): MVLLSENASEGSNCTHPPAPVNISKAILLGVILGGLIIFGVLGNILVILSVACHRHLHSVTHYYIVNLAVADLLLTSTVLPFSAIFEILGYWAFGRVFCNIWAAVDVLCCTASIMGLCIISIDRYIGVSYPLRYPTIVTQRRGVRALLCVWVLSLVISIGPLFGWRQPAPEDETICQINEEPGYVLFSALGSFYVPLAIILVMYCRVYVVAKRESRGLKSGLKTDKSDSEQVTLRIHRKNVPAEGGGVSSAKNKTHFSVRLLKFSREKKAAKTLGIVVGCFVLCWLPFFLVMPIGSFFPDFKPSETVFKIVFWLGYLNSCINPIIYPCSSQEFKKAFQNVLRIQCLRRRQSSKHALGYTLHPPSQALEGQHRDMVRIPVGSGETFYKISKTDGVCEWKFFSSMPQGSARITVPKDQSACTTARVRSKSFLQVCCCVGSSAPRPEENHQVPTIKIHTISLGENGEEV

The species named for data set [3] is Rattus norvegicus. Nature of the data set: Inhibition of conditioned avoidance response (CAR). It counts as functional. An outline of the steps: (§1)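 Rats trained to avoid an electric shock, test compound given orally, and block of the conditioned avoidance response scored. ED50 (mg/kg, po) with fiducial limits by the method of Berkson.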
The species entered for data set [4] is Rattus norvegicus. The data set is described as follows: Compound was tested for the inhibition of apomorphine-induced stereotype. It counts as functional. An outline of the steps: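 In rats, oral test compound was scored for block of apomorphine-induced stereotypy as an in vivo dopamine-system measure. ED50 (mg/kg, po) and fiducial limits by Berkson's method.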

The species entered for data set [5] is Rattus norvegicus. The data set is described as follows: Compound was tested for its ability to induce catalepsy in rats. It counts as functional. The procedure, abridged: (§2)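 Catalepsy was induced in rats with orally dosed compound as a predictor of extrapyramidal liability. ED50 (mg/kg, po) with fiducial limits by Berkson's method.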
Data set [6] is filed under the species Rattus norvegicus. The data set is described as follows: Compound was tested for its ability to induce catalepsy in rats. It counts as functional. An outline of the steps: as §2
Data set [7] is filed under the species Rattus norvegicus. Nature of the data set: Compound was tested for inhibition of conditioned avoidance response (CAR ). Type of data set: functional. An outline of the steps:
as §1

Data set [8] relates to Rattus norvegicus. Nature of the data set: Compound was tested for inhibition of spontaneous motor activity in rat when administered perorally. It counts as functional. The settings on record: po.
Data set [9] concerns Mus musculus. Nature of the data set: Compound was tested for inhibition of spontaneous motor activity in mouse when administered perorally. Type of data set: functional. The following applies: po.
Data set [10] in a line: Lethal dose after peroral administration in mouse. It counts as toxicity, organism-based. The following applies: in vivo, po.
Data set [11] deals with Mus musculus. The data set is described as follows: Compound was tested for inhibition of norepinephrine lethality in mouse when administered perorally. Type of data set: functional. The settings on record: po. An outline of the steps: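 Groups of 10 nonfasted male mice dosed orally with test compound (initial 100 mg/kg) or vehicle (distilled H2O or 0.5% methocel). Active compounds retested at lower doses, 10 mice/dose, for dose response. ED50 by Berkson's method.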

For data set [12], the target named is GABA-A receptor; anion channel. The data set is described as follows: Inhibition of [3H]muscimol binding to Gamma-aminobutyric acid (GABA-A) receptor. It counts as protein-complex assay, Rattus norvegicus.
A short description of data set [13]: Binding affinity against histamine receptor was measured using radioligand ([3H]-pyrilamine) binding assay.
Data set [14] concerns Mus musculus. Nature of the data set: Compound was tested for inhibition of physostigmine lethality in mouse when administered perorally. It counts as functional. The settings on record: po. The procedure, abridged:
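Groups of 10 nonfasted male mice dosed orally with test compound (initial 100 mg/kg) or vehicle (distilled H2O or 0.5% methocel). At 30 min, physostigmine given ip at 1.25 mg/kg, and lethality followed for up to 1 h. Active compounds retested at lower doses, 10 mice/dose, for dose response. ED50 by Berkson's method.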

In data set [15] the test system is Rattus norvegicus. The data set is described as follows: (§3) Compound was tested for inhibition of ethanol potentiation in rat when administered perorally. Type of data set: functional. The following applies: po. The procedure, abridged: (§4)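 Nonfasted male rats given test drug orally, vehicle distilled H2O or 0.5% methocel. Hexobarbital sodium (40 mg/kg) or EtOH (10 mL of 20% solution/kg) given ip at 15, 30, 60 or 120 min postdrug, controls 15 min after vehicle. Loss of righting reflex lasting 1 min scored over about 10–15 min. Dose response at time of peak effect, 10 rats/dose. ED50 and fiducial limits by Berkson's method.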

The test system of data set [16] is Rattus norvegicus. Nature of the data set: Compound was tested for inhibition of hexobarbatial potentiation in rat when administered perorally. The settings on record: po. Type of data set: functional. An outline of the steps:
as §4

Data set [17] concerns Rattus norvegicus. The data set is described as §3. It counts as functional. The settings on record: po. An outline of the steps:
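Nonfasted male rats received test drug or vehicle (distilled H2O or 0.5% methocel). EtOH (10 mL of 20% solution/kg, ip) followed at 15, 30, 60 or 120 min post-drug; the vehicle group got it at 15 min. Rats were watched about 10–15 min for loss of righting reflex lasting 1 min. Dose response at peak time used 10/dose; ED50 by Berkson.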
The source holds these as a separate data set.

Experimental findings from ChEMBL document CHEMBL1123413, “Synthesis and biological evaluation of 1-(1,2-benzisothiazol-3-yl)- and (1,2-benzisoxazol-3-yl)piperazine derivatives as potential antipsychotic agents” (J Med Chem, 1986) are described below.

For orientation: IC50 means the concentration at which inhibition is half-maximal. Broadly, the ED50 is the dose that gives a 50% effect, or the effect in half of the subjects. A word on the LD50: it is the dose at which mortality reaches 50%.

D(2) dopamine receptor, sequence (P61169 whole entry): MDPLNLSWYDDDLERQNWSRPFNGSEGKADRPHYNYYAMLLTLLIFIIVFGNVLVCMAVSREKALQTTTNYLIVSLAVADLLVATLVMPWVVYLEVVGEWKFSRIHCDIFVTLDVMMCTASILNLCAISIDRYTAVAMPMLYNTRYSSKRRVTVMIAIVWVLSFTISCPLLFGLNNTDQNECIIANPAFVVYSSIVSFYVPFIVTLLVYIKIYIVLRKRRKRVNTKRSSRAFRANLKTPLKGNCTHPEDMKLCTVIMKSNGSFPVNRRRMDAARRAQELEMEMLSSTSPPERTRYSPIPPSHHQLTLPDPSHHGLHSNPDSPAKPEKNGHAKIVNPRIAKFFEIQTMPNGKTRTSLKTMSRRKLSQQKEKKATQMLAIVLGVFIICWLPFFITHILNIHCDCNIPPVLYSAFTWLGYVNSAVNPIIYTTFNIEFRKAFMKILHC

Turning to `O=C1CC2(CCCC2)CC(=O)N1CCCCN1CCN(c2noc3ccccc23)CC1`, the IC50 in [1] was found to be 25 nM; in data set [2], 7 nM. Besides, the ED50 in data set [3] worked out at 10.6 mg/kg; in data set [4], 20.2 mg/kg; in [5], 68.2 mg/kg.

As for `O=C1SC2(CCCC2)C(=O)N1CCCCN1CCCN(c2noc3ccccc23)CC1`, the half-inhibitory concentration (IC50) in [1] is more than 1000 nM. The compound further came in with a 50% effective dose (ED50) in data set [3] of more than 100 mg/kg.

As for `O=C1CSC(=O)N1CCCCN1CCN(c2noc3ccc(Cl)cc23)CC1`, the IC50 came to 440 nM in data set [1] and 33 nM in data set [2]. Further, the 50% effective dose (ED50) in data set [3] was more than 100 mg/kg.

For `O=C(CCCN1CCN(c2nsc3ccccc23)CC1)c1ccc(F)cc1`, the 50% effective dose (ED50) is 16.4 mg/kg in data set [6] and 7.4 mg/kg in [3]. The IC50 in data set [1] came to 10 nM; in data set [2] it was 8 nM.

In data set [1], `CC1CN(CCCCN2C(=O)CC3(CCCC3)CC2=O)CCN1c1nsc2ccccc12` (stereo unspecified) returned a half-inhibitory concentration (IC50) of 64 nM. This compound showed an ED50 in data set [3] of more than 100 mg/kg.

Regarding `OC(CCCN1CCN(c2noc3ccccc23)CC1)c1ccc(F)cc1` (stereo unspecified), the figures for the half-maximal inhibitory concentration (IC50) in data set [1] and in data set [2] were 30 nM and 2 nM, respectively. Moreover, the median effective dose (ED50) stood at 1 mg/kg in data set [3], 2.3 mg/kg in [4] and 2.2 mg/kg in data set [5].

As for `CC1(C)CC(=O)N(CCCCN2CCN(c3nsc4ccccc34)CC2)C(=O)C1`, the half-maximal inhibitory concentration (IC50) in data set [1] amounted to 23 nM; in data set [2] it was 4 nM. In addition, the 50% effective dose (ED50) in [7] is 4.1 mg/kg; in data set [4], 4.8 mg/kg; in data set [5] it was 15.2 mg/kg.

For `O=C1CSC(=O)N1CCCCN1CCN(c2noc3ccccc23)CC1`, the results for the 50% inhibitory concentration (IC50) in data set [1] and in data set [2] were 240 nM and 1 nM, respectively. Moreover, the ED50 in data set [3] was 8.3 mg/kg; in [5] it was 11.7 mg/kg.

With `O=C1CC2(CCCC2)CC(=O)N1CCCCN1CCN(c2noc3ccc(Cl)cc23)CC1`, the IC50 was determined as 360 nM in [1] and 46 nM in data set [2]. Also, the 50% effective dose (ED50) in data set [3] is more than 100 mg/kg.

Consider `O=C(CCCN1CCN(c2noc3ccccc23)CC1)c1ccc(F)cc1`, for which the ED50 in data set [6] worked out at 39.9 mg/kg; in data set [3] it was 5.8 mg/kg. In addition, the IC50 in data set [1] came out at 69 nM; in data set [2], 5 nM.

Turning to `CN(C)CCCN1c2ccccc2Sc2ccc(Cl)cc21` [CHLORPROMAZINE], the ED50 in data set [8] came out at 17.2 mg/kg; in [9], 3.6 mg/kg; in data set [4], 9.6 mg/kg; in data set [11] it was 2.72 mg/kg; in data set [5], 4.1 mg/kg. The compound also returned an LD50 in [10] of 250 mg/kg.

Regarding `CN1CCN(C2=Nc3cc(Cl)ccc3Nc3ccccc32)CC1` [CLOZAPINE], the 50% effective dose (ED50) in data set [8] is 17.5 mg/kg; in [14], 5.4 mg/kg; in data set [15], 3.23 mg/kg; in data set [9], 1.9 mg/kg; in [11], 3.5 mg/kg; in data set [5] it was more than 200 mg/kg. Further, in [16], the median effective dose (ED50) turned out to be 1.69 mg/kg. The IC50 in data set [12] was more than 1000 nM; in [13], 18 nM. The compound further registered a 50% lethal dose (LD50) in [10] of 219 mg/kg.

Regarding `O=C(CCCN1CCC(O)(c2ccc(Cl)cc2)CC1)c1ccc(F)cc1` [HALOPERIDOL], the median effective dose (ED50) is 0.28 mg/kg in data set [17]; 0.73 mg/kg in data set [8]; more than 80 mg/kg in [14]; 0.45 mg/kg in [9]; 2.8 mg/kg in data set [3]; 0.5 mg/kg in [4]. Besides, the ED50 turned out to be 26 mg/kg in data set [11] and 0.58 mg/kg in data set [5]. The same compound came in with a 50% lethal dose (LD50) in data set [10] of 500 mg/kg.

In [2], `CN1CCN(CCCN2c3ccccc3Sc3ccc(C(F)(F)F)cc32)CC1` [TRIFLUOPERAZINE] displayed an IC50 of 350 nM. Besides, the ED50 in [3] worked out at 6.9 mg/kg; in data set [4], 6.5 mg/kg; in data set [5] it was 3 mg/kg.
